Experiments:
[1] = Partition coefficient, log P of the compound; format: physicochemical; conditions: octanol/water
[2] = Cytotoxicity against human CEM cells expressing green fluorescent protein assessed as cell viability at 20 ug after 48 hrs by MTT assay; format: cell-based, CCRF-CEM; conditions: read-out: Activity
[3] = Cytotoxicity against human TZM-bl cells assessed as cell viability at 10 ug after 48 hrs by MTT assay; format: cell-based; conditions: read-out: Activity
Method in brief: (§1)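 TZM-bl cells, 3 × 10³ per well, incubated 48 h at 37 °C in 5% CO₂ with or without compound. MTT (5 mg/mL reagent) added for 3 h, then solubilised in 20% SDS/50% DMF in PBS. OD read at 570 nm with 690 nm reference. Viability = [(OD treated − OD virus control)/(OD uninfected − OD virus control)] × 100.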

[4] = Cytotoxicity against human CEM cells expressing green fluorescent protein assessed as cell viability at 10 ug after 48 hrs by MTT assay; format: cell-based, CCRF-CEM; conditions: read-out: Activity
[5] = Cytotoxicity against human TZM-bl cells assessed as cell viability at 100 ug after 48 hrs by MTT assay; format: cell-based; conditions: read-out: Activity; method in brief: as §1
[6] = Cytotoxicity against human CEM cells expressing green fluorescent protein assessed as cell viability at 100 ug after 48 hrs by MTT assay; format: cell-based, CCRF-CEM; conditions: read-out: Activity
[7] = test system: Human immunodeficiency virus 1; test: Antiviral activity against 0.05 MOI Human immunodeficiency virus 1 NL4.3 infected in human CEM cells expressing green fluorescent protein at 20 ug/ml after 8 days by fluorometric analysis; format: functional; conditions: Human immunodeficiency virus 1, NL4.3, CCRF-CEM, 192 h
Method in brief: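 CEM-GFP cells seeded at 2.0 × 10⁵ cells/mL with compounds in duplicate. AZT ([…]) was the positive control; 50% ethanol and distilled water were vehicle controls. Cells incubated at 37 °C in 5% CO₂. On day 5, 0.4 mL of suspension was replaced with 1 mL fresh medium and compounds were re-added, then incubation continued. % inhibition = 100 − (GFP fluorescence treated/untreated infected × 100).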

[8] = Cytotoxicity against human TZM-bl cells assessed as cell viability at 20 ug after 48 hrs by MTT assay; format: cell-based; conditions: read-out: Activity; method in brief: as §1
[9] = Cytotoxicity against human TZM-bl cells assessed as cell viability at 50 ug after 48 hrs by MTT assay; format: cell-based; conditions: read-out: Activity; method in brief: as §1
[10] = Cytotoxicity against human CEM cells expressing green fluorescent protein assessed as cell viability at 50 ug after 48 hrs by MTT assay; format: cell-based, CCRF-CEM; conditions: read-out: Activity
[11] = test system: Human immunodeficiency virus 1; test: Antiviral activity against 0.025 MOI Human immunodeficiency virus 1 infected in human TZM-bl cells at 2 ug/ml after 48 hrs by beta-galactosidase assay; format: functional; conditions: Human immunodeficiency virus 1, TZM-bl
Method in brief: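 TZM-bl cells, 2.0 × 10⁵ per well, cultured overnight at 37 °C in 5% CO₂. Virus with treatments added for 4 h. Cells then washed twice in serum-free DMEM and refed with DMEM + 10% FCS. Compounds re-added and cells incubated 48 h. Cells fixed in 1% glutaraldehyde for 10 min and stained 24 h at 37 °C. Blue foci counted microscopically; % inhibition = 100 − (foci treated/foci untreated infected × 100). AZT positive control.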

Row | logP [1] | SMILES | viability at 48 h, 20 ug [2] [%] | viability at 48 h, 10 ug [3] [%] | viability at 48 h, 10 ug [4] [%] | viability at 48 h, 100 ug [5] [%] | viability at 48 h, 100 ug [6] [%] | inhibition at 20 µg/mL [7] [%] | viability at 48 h, 20 ug [8] [%] | viability at 48 h, 50 ug [9] [%] | viability at 48 h, 50 ug [10] [%] | inhibition at 2 µg/mL [11] [%]
1 | 0.54 | O=C1Nc2ccc([N+](=O)[O-])cc2[C@]12C[C@H]2CO | 127 | 100 | 119 | 109 | 116 | 3 | 107 | 104 | 122 | 5
2 | 1.84 | O=C1Nc2ccc([N+](=O)[O-])cc2[C@]12C[C@H]2CCl | 118 | 102 | 101 | 92 | 76 | 4 | 102 | 101 | 103 | 6
3 | 3.48 | O=C1Nc2ccc(OC(F)(F)F)cc2[C@]12C[C@H]2CCl | 74 | 91 | 94 | 60 | 2 | 3 | 95 | 66 | 37 | 9
4 | 1.89 | O=C1Nc2ccc(OC(F)(F)F)cc2[C@]12C[C@H]2CO | 72 | 90 | 91 | 60 | 3 | 7 | 93 | 62 | 33 | 10
5 | 2.44 | Cc1ccc2c(c1)[C@]1(C[C@H]1CCl)C(=O)N2 | 89 | 93 | 92 | 87 | 81 | 5 | 91 | 88 | 85 | 8
6 | 1.21 | Cc1ccc2c(c1)[C@]1(C[C@H]1CO)C(=O)N2 | 101 | 102 | 105 | 93 | 100 | 3 | 100 | 95 | 100 | 6
7 | 2.19 | O=C1Nc2ccccc2[C@]12C[C@H]2CO | 95 | 99 | 96 | 89 | 90 | 6 | 98 | 92 | 92 | 4
8 | 1.95 | O=C1Nc2ccccc2[C@]12C[C@H]2CCl | 87 | 93 | 91 | 86 | 88 | 2 | 92 | 87 | 83 | 7

— ChEMBL document CHEMBL1759956, “Rhodium(II) acetate-catalyzed stereoselective synthesis, SAR and anti-HIV activity of novel oxindoles bearing cyclopropane ring” (Eur J Med Chem, 2011)
